Variants at the floor of the assay were thinned out.
B1: tRNA (parent)
chain: GUUCCGUUGGCGUAAUGGUAACGCGUCUCCCUCCUAAGGAGAAGACUGCGGGUUCGAGUCCCGUACGGAACG

Variants of: B1
Experiment: yeast fitness relative to wild type (ratio to wild type); higher = fitter; tRNA-Arg(CCU), competitive growth, 37 C, YPD
Method in brief: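 For this measurement, the tRNA-Arg(CCU) gene was varied by chemical synthesis at a 3% per-site mutation rate across 69 sites, and each variant was placed at the native genomic locus in Saccharomyces cerevisiae. The pooled strains went through a 24-hour competition in YPD at 37°C in six parallel replicates, with amplicons from start and end populations read by 100-nucleotide paired-end sequencing. Darwinian fitness relative to wild type followed from the change in each genotype's frequency. Genotypes needed ≥ 100 starting reads, and estimates < 0.5 were set to 0.5.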

G18C C29U A43G C49A and G6C U8C A42G C46U C55G A65U cannot be ordered by yeast fitness: at most 0.5 for the first, at most 0.5 for the second.

Compared with U8C C24U U26A, C27U G38C G67A is lower in yeast fitness: 0.607 for the first, at most 0.5 for the second.

Compared with A36G G38C G58C, C11A C30U C31U A36G G39C A45U G52C C60A is lower in yeast fitness: 0.687 for the first, at most 0.5 for the second.

First: C34U C60U
Second: C33G C34U G38C U47A
The yeast fitness of the first is higher: 0.563 for the first, 0.517 for the second.

Going from C5A C22G to U19A C62U, the yeast fitness rises from 0.862 to 0.931.

First: U3A A37C C60A A70G
Second: C5A C30A A70U
The yeast fitness of the first is lower: at most 0.5 for the first, 0.742 for the second.

First: G6A A57C A65C
Second: U13G A21G
The yeast fitness of the first is lower: 0.541 for the first, 0.895 for the second.

G10A C24A G44A A65U and U13A C34U A36G cannot be ordered by yeast fitness: at most 0.5 for the first, at most 0.5 for the second.

First: A14G U19C G38C G44C C46A
Second: U3C A15G C29A A40U C55G C61G
The yeast fitness of the first is higher: 0.704 for the first, at most 0.5 for the second.

C5U G17C A21U A40G U47G G48C and G18A G50C G56C cannot be ordered by yeast fitness: at most 0.5 for the first, at most 0.5 for the second.

First: C4U U13C U26A G63C
Second: C5A G17C G18C G58A U59G
The yeast fitness of the first is lower: at most 0.5 for the first, 0.535 for the second.

Going from U35C G50A C55U to C55A A65U, the yeast fitness rises from at most 0.5 to 0.572.

Going from G12A G44C A65G to G10A U26A, the yeast fitness rises from 0.649 to 0.731.

Compared with G10A C27A, A15U U16A C22G C60U is lower in yeast fitness: 0.801 for the first, at most 0.5 for the second.

Going from C31A C66G to C4U A15G, the yeast fitness rises from 0.615 to 0.997.

Compared with U2C A20U C62U, U28A C29G G51A G56A C66G is lower in yeast fitness: 0.571 for the first, at most 0.5 for the second.

First: C11U U54C G56A
Second: U26G G68C
The yeast fitness of the first is lower: at most 0.5 for the first, 0.596 for the second.

Compared with U32C A43G A65C, G12C C27G G58A is lower in yeast fitness: 0.913 for the first, at most 0.5 for the second.

First: U2C A40C G52C
Second: G6C A14G C49G G50A
The yeast fitness of the first is higher: 0.528 for the first, at most 0.5 for the second.

First: G25A C55U
Second: U3A C46A A69C
The yeast fitness of the first is lower: 0.84 for the first, 0.997 for the second.

Compared with U19C A43U C62A, G12A U28A U54C is lower in yeast fitness: 0.628 for the first, at most 0.5 for the second.

U13C C22G G68U and C30A C62U G63A cannot be ordered by yeast fitness: at most 0.5 for the first, at most 0.5 for the second.

Going from U53A G56A A65U to G10C C24U C29G A45U C46G U47A G50A U64G, the yeast fitness rises from at most 0.5 to 0.536.

Going from C5U C49U G56U to U8G A14U A15U A20C C60U A69C, the yeast fitness falls from 0.538 to at most 0.5.

Going from G38C U47G C62U to U7G U59A, the yeast fitness rises from 0.521 to 0.754.

Compared with U26A A37C C49U G56A, C30A C66A is higher in yeast fitness: at most 0.5 for the first, 0.636 for the second.

U26A C49G G56U and A15U G18C G23C C24G cannot be ordered by yeast fitness: at most 0.5 for the first, at most 0.5 for the second.

First: C27U U35C A43C A69U
Second: A20G C27A A40G C46G C62G
The yeast fitness of the first is higher: 0.62 for the first, at most 0.5 for the second.

Compared with A37C C46G, U3C G18A C31A G56C A69C is lower in yeast fitness: 0.947 for the first, at most 0.5 for the second.

U3A U35C A57C and C11G A15U A36U C66U cannot be ordered by yeast fitness: at most 0.5 for the first, at most 0.5 for the second.

U16A C30G G44C A65C and C29U C33U G39C A57U cannot be ordered by yeast fitness: at most 0.5 for the first, at most 0.5 for the second.

U2A G9A A20C C24U and C5U A14U A21G A65C cannot be ordered by yeast fitness: at most 0.5 for the first, at most 0.5 for the second.

Compared with G25C A40G C61G G63A A69U, C22A C33U is higher in yeast fitness: at most 0.5 for the first, 0.604 for the second.

Compared with G52C C66A, A20C U35A A36G G44C G68U is lower in yeast fitness: 0.538 for the first, at most 0.5 for the second.

C5A C34G C66U and C29A C55U G63C U64C cannot be ordered by yeast fitness: at most 0.5 for the first, at most 0.5 for the second.

U16C A21C A37G A69G A70G and G9C A14G C55G C61U cannot be ordered by yeast fitness: at most 0.5 for the first, at most 0.5 for the second.

First: C29U C33A C34U C46G
Second: U3C G58C G67C
The yeast fitness of the first is lower: at most 0.5 for the first, 0.701 for the second.

Going from G12C G56C to U2A C5U, the yeast fitness rises from 0.694 to 0.906.

G6A U26G C30U G52A and G17A C30U A42C cannot be ordered by yeast fitness: at most 0.5 for the first, at most 0.5 for the second.

U8C A21U C24A and G12A U13A G41C A45C C66U cannot be ordered by yeast fitness: at most 0.5 for the first, at most 0.5 for the second.

Going from G17C G56C to U3C C22U C66U, the yeast fitness falls from 0.633 to 0.552.

C4A C5U C22U C34A C49U C62U and U7C G12A A45C C49U C61G A65C cannot be ordered by yeast fitness: at most 0.5 for the first, at most 0.5 for the second.

Going from G12C G67A to C30U C33A G39A, the yeast fitness falls from 0.771 to at most 0.5.

Going from G10A C31A G41A A45U G58C to U7G C33G, the yeast fitness rises from at most 0.5 to 0.654.

U13G C22G G63C G67A and U2G G9C A20G G25A A42C C46G C49U A69C cannot be ordered by yeast fitness: at most 0.5 for the first, at most 0.5 for the second.

U7C C11U C61U A65G G68C and A42G G48A G51C cannot be ordered by yeast fitness: at most 0.5 for the first, at most 0.5 for the second.

Going from A15G A43U A69C to C4G C34G A40G G68A, the yeast fitness falls from 0.8 to at most 0.5.

C5U U7A C62A A69G A70G and C27U U32C A65U A70C cannot be ordered by yeast fitness: at most 0.5 for the first, at most 0.5 for the second.

First: A20U G25C A37G C60G C61G
Second: C11A C31U A37C C66U
The yeast fitness of the first is higher: 0.561 for the first, at most 0.5 for the second.

Going from G9C G18C G44A to U19C G38A, the yeast fitness rises from 0.526 to 1.01.

First: U59A G68A
Second: G9A C34A
The yeast fitness of the first is higher: 0.791 for the first, 0.704 for the second.

First: U3A U13C G68A
Second: U8A A36C U53C
The yeast fitness of the first is higher: 0.528 for the first, at most 0.5 for the second.

U26C U35G G50A C62U and C4A U7A C31A U54A cannot be ordered by yeast fitness: at most 0.5 for the first, at most 0.5 for the second.

First: G56U G58A
Second: A45C C66G
The yeast fitness of the first is higher: 0.589 for the first, 0.586 for the second.

C5G G17C A45G C46U and C31G C49U U54G cannot be ordered by yeast fitness: at most 0.5 for the first, at most 0.5 for the second.

G9C A15U U28G A42U and C30U C34G A40C C49G G68C cannot be ordered by yeast fitness: at most 0.5 for the first, at most 0.5 for the second.

Compared with C11U A20C C22G A65G A70C, U2A U32C A57G is higher in yeast fitness: at most 0.5 for the first, 0.652 for the second.

Going from C11U A14G U35C C60G to U19C C29U A43G, the yeast fitness rises from at most 0.5 to 0.677.

Going from U47C C49A A65G to A42U G48A, the yeast fitness rises from at most 0.5 to 0.895.

First: C11G A36U A42G A43C
Second: A43C C62U
The yeast fitness of the first is lower: 0.527 for the first, 0.93 for the second.

Compared with U8A G12A A14C A57U G67C, C24G C30U A43U is higher in yeast fitness: at most 0.5 for the first, 0.549 for the second.

First: G23C C46U A70U
Second: U3A A15G U19A U32C G41A G50A
The yeast fitness of the first is higher: 0.622 for the first, at most 0.5 for the second.

Going from C49G A69C to U8G A45G, the yeast fitness falls from 0.766 to 0.632.

First: A20U C61A
Second: A21G A42U G56A C61U
The yeast fitness of the first is higher: 0.646 for the first, at most 0.5 for the second.

C4U U7A C30G C34G A40C A65U and C11G C27U C34U cannot be ordered by yeast fitness: at most 0.5 for the first, at most 0.5 for the second.

Going from G12C A45U C61G to G17A A37G, the yeast fitness rises from 0.528 to 0.606.

First: A14U C55A
Second: C11G A36C G41A C66U
The yeast fitness of the first is higher: 0.575 for the first, at most 0.5 for the second.

Compared with C30G C46G C60U A69G, A37U G48A C61U is higher in yeast fitness: at most 0.5 for the first, 0.531 for the second.

Compared with U19A C31G G38C A40C G56A, G10C C29G A42U is lower in yeast fitness: 0.569 for the first, 0.554 for the second.

Going from C27G G41A U64A to C24U U47C U59C A69U, the yeast fitness falls from 0.681 to at most 0.5.

C24G U26A U35A C55U A65G A69C and C27G A42U C55U A70C cannot be ordered by yeast fitness: at most 0.5 for the first, at most 0.5 for the second.

Compared with C4U C5G U7G C33A A70U, C4A C34A is higher in yeast fitness: at most 0.5 for the first, 0.817 for the second.

First: G9C G48A A69C
Second: U8C C34G
The yeast fitness of the first is higher: 0.627 for the first, 0.574 for the second.

First: C24G G48C A57G G68C
Second: U8C U16A C27U C55G
The yeast fitness of the first is lower: at most 0.5 for the first, 0.691 for the second.

A20U A21C C27A G41A and A14C G18C G56A cannot be ordered by yeast fitness: at most 0.5 for the first, at most 0.5 for the second.

Going from G10C A14C C61U to U7G U28A, the yeast fitness rises from at most 0.5 to 0.704.

A14C A40C G41C C55A A70U and G10C C31G C49U cannot be ordered by yeast fitness: at most 0.5 for the first, at most 0.5 for the second.

Going from A21G C24G A37U to C11U U35C A70G, the yeast fitness rises from 0.573 to 0.641.

First: A37G A70U
Second: C27A U28C C29G A65U
The yeast fitness of the first is higher: 0.741 for the first, at most 0.5 for the second.

Going from U2C A14G C29A C33G C66A to C29G C30U, the yeast fitness rises from at most 0.5 to 0.632.

U3G C4A G6A U35C and U19G C33G A37C C49G cannot be ordered by yeast fitness: at most 0.5 for the first, at most 0.5 for the second.

First: U3C U8G U32A C33G
Second: C27A A36G
The yeast fitness of the first is lower: at most 0.5 for the first, 0.761 for the second.

C24U C46G U54C C62A and A14G A15C C46A U64G A65U cannot be ordered by yeast fitness: at most 0.5 for the first, at most 0.5 for the second.

C11A C27G C31U G68A gave a yeast fitness of at most 0.5.
